ChEMBL document CHEMBL4017500 (J Med Chem, 2017)
pIC50: −log10 of the molar value. Activity calls are given as the source filed them. The calls are words filed in the database; no cut-off is given here.

What was measured:
[1] = biological target: Histone deacetylase 1 (Homo sapiens) (UniProt Q13547); assay: Inhibition of full length human C-terminal FLAG/His-tagged HDAC1 expressed in baculovirus infected sf9 cells at 50 to 100 uM using HDAC substrate 3 preincubated for 5 mins followed by substrate addition measured after 30 mins by fluorescence assay
Sequence of Histone deacetylase 1 (Homo sapiens) (Q13547 whole entry): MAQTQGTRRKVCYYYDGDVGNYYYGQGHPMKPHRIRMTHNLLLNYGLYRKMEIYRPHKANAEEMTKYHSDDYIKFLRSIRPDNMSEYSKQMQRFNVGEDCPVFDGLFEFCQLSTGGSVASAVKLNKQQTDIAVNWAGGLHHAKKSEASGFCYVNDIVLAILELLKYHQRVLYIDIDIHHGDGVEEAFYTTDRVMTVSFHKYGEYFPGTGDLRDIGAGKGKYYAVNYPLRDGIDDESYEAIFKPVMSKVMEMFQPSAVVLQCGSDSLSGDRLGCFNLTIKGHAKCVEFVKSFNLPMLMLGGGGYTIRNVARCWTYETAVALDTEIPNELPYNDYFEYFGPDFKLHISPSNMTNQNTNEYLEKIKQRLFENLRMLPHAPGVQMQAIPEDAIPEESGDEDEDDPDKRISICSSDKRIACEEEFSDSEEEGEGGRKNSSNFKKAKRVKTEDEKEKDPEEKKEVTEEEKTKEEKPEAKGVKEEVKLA
In short: (§1)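 Inhibitor pre-incubated 5 min, then HDAC substrate 3 (20 μM) added, 30 min at 37 °C. Developer added for 15 min at room temperature; fluorescence read at ex/em 360/460 nm. Activity relative to no-inhibitor wells, with 200 μM SAHA as 0%. Run in triplicate.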

[2] = Inhibition of bacterial MBP-fused NDM1 expressed in Escherichia coli BL21(DE3) ausing chromacef as substrate preincubated for 20 mins followed by substrate addition measured after 0.3 mins; parameters: species or system Bacteria
In short: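 Preincubated 20 min, then 3 μM substrate (~3×KM) added. A442 followed ~0.3 min at 25 °C. Activity scaled to uninhibited (100%) and no-enzyme (0%) controls, fitted to a Hill-type equation.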

[3] = test system: Klebsiella pneumoniae; assay: Effect on growth of Klebsiella pneumoniae isolate Pd1.50 at 100 mg/L after 18 to 20 hrs by broth microdilution assay
In short: (§2)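 Mueller-Hinton broth microdilution per CLSI, triplicate. blaNDM-1 clinical isolates grown from OD600 0.1 to 0.224 (~1–2 × 10^8 CFU/mL), diluted 3 μL into 4997 μL MH, and 100 μL added to 100 μL of compound (100 mg/L) alone. Incubated 37 °C for 18–20 h, then scored for growth.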

[4] = biological target: Carbonic anhydrase 2 (Homo sapiens) (UniProt P00918); assay: Inhibition of human carbonic anhydrase 2 at 50 to 100 uM using p-nitrophenyl acetate as substrate preincubated for 10 mins followed by substrate addition measured for 15 mins
In short: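 hCAII (100 nM) in 50 mM HEPES pH 8.0 pre-incubated with inhibitor for 10 min at 30 °C. p-Nitrophenyl acetate (500 μM) then added and absorbance at 405 nm followed 15 min. Activity relative to no-inhibitor wells, with 50 μM benzene sulfonamide as 0%. Run in triplicate.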

[5] = biological target: T1, Protein deacetylase HDAC6 (Homo sapiens) (UniProt Q9UBN7); assay: Inhibition of full length human N-terminal GST-tagged HDAC6 expressed in baculovirus infected sf9 cells at 10 uM using HDAC substrate 3 preincubated for 5 mins followed by substrate addition measured after 30 mins by fluorescence assay; in short: as §1
T1 sequence (whole entry): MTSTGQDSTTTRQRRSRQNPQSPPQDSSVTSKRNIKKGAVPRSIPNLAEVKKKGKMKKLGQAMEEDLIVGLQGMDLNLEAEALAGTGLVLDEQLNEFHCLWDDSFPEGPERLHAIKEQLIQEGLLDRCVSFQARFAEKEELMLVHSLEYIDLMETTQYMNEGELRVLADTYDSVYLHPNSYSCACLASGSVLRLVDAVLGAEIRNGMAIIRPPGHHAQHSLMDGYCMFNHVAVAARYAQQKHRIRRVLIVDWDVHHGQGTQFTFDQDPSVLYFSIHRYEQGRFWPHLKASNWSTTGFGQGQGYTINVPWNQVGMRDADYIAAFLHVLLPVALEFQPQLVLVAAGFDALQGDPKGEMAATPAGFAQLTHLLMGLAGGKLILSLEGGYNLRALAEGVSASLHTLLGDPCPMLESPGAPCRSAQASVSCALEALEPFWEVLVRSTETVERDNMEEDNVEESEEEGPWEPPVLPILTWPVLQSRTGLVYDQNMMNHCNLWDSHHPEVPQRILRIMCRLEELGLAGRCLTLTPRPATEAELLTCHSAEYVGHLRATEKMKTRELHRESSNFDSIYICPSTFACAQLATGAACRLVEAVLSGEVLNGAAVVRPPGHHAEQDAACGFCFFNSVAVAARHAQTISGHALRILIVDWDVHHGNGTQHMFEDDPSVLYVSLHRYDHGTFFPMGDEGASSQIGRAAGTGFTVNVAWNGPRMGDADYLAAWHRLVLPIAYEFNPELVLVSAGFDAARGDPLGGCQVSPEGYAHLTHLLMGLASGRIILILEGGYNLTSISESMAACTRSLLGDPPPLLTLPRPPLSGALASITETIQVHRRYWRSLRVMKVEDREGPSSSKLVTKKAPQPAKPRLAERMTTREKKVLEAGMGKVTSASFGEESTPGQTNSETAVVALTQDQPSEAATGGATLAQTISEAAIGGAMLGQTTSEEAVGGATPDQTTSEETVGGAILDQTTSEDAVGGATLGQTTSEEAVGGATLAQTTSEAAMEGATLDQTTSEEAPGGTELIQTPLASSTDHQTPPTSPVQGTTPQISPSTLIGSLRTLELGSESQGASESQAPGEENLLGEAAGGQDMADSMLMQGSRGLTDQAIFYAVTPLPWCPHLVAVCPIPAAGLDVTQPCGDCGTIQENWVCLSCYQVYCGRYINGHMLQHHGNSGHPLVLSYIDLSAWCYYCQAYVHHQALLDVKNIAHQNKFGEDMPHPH

[6] = test system: Escherichia coli; assay: Inhibition of NDM1 in Escherichia coli isolate Ch8.70 assessed as potentiation of imipenem-induced antibacterial activity by measuring imipenem MIC at 100 mg/L after 18 to 20 hrs by broth microdilution assay (reference value: 16 mg/L)
[7] = test system: Escherichia coli; assay: Inhibition of NDM1 in Escherichia coli isolate Ah8.73 assessed as potentiation of imipenem-induced antibacterial activity by measuring imipenem MIC at 100 mg/L after 18 to 20 hrs by broth microdilution assay (reference value: 16 mg/L)
[8] = biological target: Metallo-beta-lactamase type 2 (Klebsiella pneumoniae) (UniProt C7C422); assay: Inhibition of NDM1 in Klebsiella pneumoniae isolate Cm1.63 assessed as potentiation of imipenem-induced antibacterial activity by measuring imipenem MIC at 100 mg/L after 18 to 20 hrs by broth microdilution assay (reference value: 8 mg/L)
Sequence of Metallo-beta-lactamase type 2 (Klebsiella pneumoniae) (C7C422 whole entry): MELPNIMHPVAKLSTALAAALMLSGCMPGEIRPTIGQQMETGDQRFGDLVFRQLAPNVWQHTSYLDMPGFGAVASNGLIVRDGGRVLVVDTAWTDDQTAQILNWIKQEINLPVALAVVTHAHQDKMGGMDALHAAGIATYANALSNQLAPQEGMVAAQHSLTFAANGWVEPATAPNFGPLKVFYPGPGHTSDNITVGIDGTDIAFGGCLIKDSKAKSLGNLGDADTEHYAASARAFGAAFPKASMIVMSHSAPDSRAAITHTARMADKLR

[9] = biological target: Metallo-beta-lactamase type 2 (Klebsiella pneumoniae) (UniProt C7C422); assay: Inhibition of NDM1 in Klebsiella pneumoniae isolate Pd1.54 assessed as potentiation of imipenem-induced antibacterial activity by measuring imipenem MIC at 100 mg/L after 18 to 20 hrs by broth microdilution assay (reference value: 8 mg/L)
[10] = test system: Escherichia coli; assay: Effect on growth of Escherichia coli isolate Ch8.69 at 100 mg/L after 18 to 20 hrs by broth microdilution assay; in short: as §2
[11] = test system: Escherichia coli; assay: Effect on growth of Escherichia coli isolate Ah8.71 at 100 mg/L after 18 to 20 hrs by broth microdilution assay; in short: as §2
[12] = test system: Bacteria; assay: Binding affinity to bacterial NDM-1 expressed in Escherichia coli BL21(DE3) assessed as intrinsic tryptophan fluorescence quenching up to 32 uM after 30 mins by luminescence spectrometric method relative to control
In short: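 NDM-1 at 2 μM final in 50 mM HEPES pH 7.5 mixed with compound at 4–32 μM, incubated 30 min. Emission scanned 300–400 nm with excitation at 280 nm. Relative tryptophan fluorescence read at 348 nm, with buffer set to 0% and inhibitor-free NDM-1 to 100%. Control run with 2 μM L-tryptophan in place of enzyme.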

With `Nc1cccc(-c2cc(C(=O)O)nc(C(=O)O)c2)c1` the inhibition [1] was under 50%, the pIC50 [2] was 6.49 and the Activity [3] was “Non-Toxic”. The inhibition [4] was under 50%, the inhibition [5] was “inactive” and the MIC [6] was 0.5 µg/mL. It also gave an MIC [7] of 0.5 µg/mL, an MIC [8] of 1 µg/mL and an MIC [9] of 0.5 µg/mL. The Activity [10] was “Non-Toxic”, the Activity [11] was “Non-Toxic” and the Activity [12] was 50 to 60%.
